TNF necrop inh = TNF-alpha cell death inhibition in Jurkat FADD-/- cells. Jurkat FADD-/- TNF necroptosis rescue, ATP luminescence, 24 h; 0 = TNF only, 100 = no-TNF cells. activation (protection from cell death), % at 10 µM. 220,000 tested, 0.068% active;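 active = activation, meaning protection from cell death, of at least 50% relative to plate controls; inactive = activation below 50%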;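 note: necroptosis triggered by 40 ng/mL TNF-alpha added together with compound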
HSV augment = increases HSV replication in cells; HSV replication augmentation in cells, fold increase; maximum fold increase; 220,000 tested, 0.005% active; AID 1956; in the data active = maximum fold increase above about 1.5; inconclusive = no clear call, values can overlap the other calls; tested in PC3 cells
E-sel TNF inh = blocks E-selectin expression induced by TNF alpha. AID 1246. inhibition, % at 2 µM. 120,000 tested, 0.71% active. HUVEC TNFa-induced E-selectin immunofluorescence, high content;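 active = inhibition above the batch mean plus 3 SD, and confirmed as a hit on visual image review, cut at about 43% in these data; inconclusive = passes the inhibition cutoff but fails visual image review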
zVAD death inh = blocks zVAD induced death of L929 cells; L929 zVAD necroptosis rescue, ATP luminescence, 24 h; with zVAD 60 µM; viability rescue, % at 10 µM; 220,000 tested, 0.38% active; AID 1377;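 active = activation, scaled between plate controls, above about 75%, limit read from the data; inactive = activation under that limit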
Mdm2 ligase inh = inhibitors of human Mdm2 E3 ubiquitin ligase; Q00987; cell-based MDM2 ubiquitination luciferase reporter, 2 h; 0 = plate control, 100 = twice control, blank-subtracted; signal enhancement, % at 5 µM; 210,000 tested, 0.11% active;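 active = signal enhancement of 30% or more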;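 note: luminescence tracks abundance of the self-degrading MDM2-luciferase fusion protein; higher signal means inhibition of MDM2 E3 ligase activity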
Target sequence (Q00987 whole entry, looked up, the tested form may be a part): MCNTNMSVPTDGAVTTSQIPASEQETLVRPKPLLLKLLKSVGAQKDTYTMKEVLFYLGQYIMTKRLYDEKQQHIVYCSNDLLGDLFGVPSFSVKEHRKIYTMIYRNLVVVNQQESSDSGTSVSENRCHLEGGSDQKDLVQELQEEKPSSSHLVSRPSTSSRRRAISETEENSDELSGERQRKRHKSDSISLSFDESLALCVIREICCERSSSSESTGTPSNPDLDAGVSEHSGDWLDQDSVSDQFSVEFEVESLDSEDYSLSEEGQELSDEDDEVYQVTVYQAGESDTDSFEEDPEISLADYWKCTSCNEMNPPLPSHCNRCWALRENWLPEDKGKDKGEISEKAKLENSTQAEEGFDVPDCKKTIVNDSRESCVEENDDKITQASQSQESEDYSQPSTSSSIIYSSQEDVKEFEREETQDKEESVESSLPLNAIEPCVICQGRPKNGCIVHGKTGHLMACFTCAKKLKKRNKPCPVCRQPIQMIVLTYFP
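System: stable MDM2–luciferase fusion reporter cells / Input: 2000 cells seeded into each well / Schedule: 4 h settle plus 2 h compound, 37 °C / Compound: single-point 5 µM / Buffer or medium: cells held in DMEM / Benchmarks: control and blank well means / Evaluation: percent signal gain over controls, blank-subtracted / Measured by: luciferase luminescence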
zVAD necrop conf = confirmed blocker of zVAD induced death in L929 cells. activation (protection from necroptosis), % at 10 µM. shares compounds with zVAD death inh. 760 tested, 16% active. AID 463117. L929 zVAD-induced necroptosis rescue, ATP luminescence, 24 h;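 active = mean protection from necroptosis of at least 50% over duplicate tests; inactive = mean protection below 50%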
Large screens that a line does not name were inactive (follow-up assays come after a bar, where shown). Hits are enriched below; roughly 0.89% of the tested compounds scored in any of these assays.

O=C(Nc1ccc2c(c1)OCO2)c1noc2c1CCCCC2	zVAD death inh 80 | zVAD necrop conf inactive
COc1cc(/C=C2\Oc3cc(O)ccc3C2=O)ccc1O	HSV augment inconclusive, zVAD death inh 76 (no result: E-sel TNF inh) | zVAD necrop conf inactive
CCc1ccc(NC(=O)CSc2nc3n[nH]c(C)c3c(=N)n2-c2cccc(OC)c2)cc1	zVAD death inh 91 | zVAD necrop conf 56
O=C(Cn1cnc2ccccc2c1=O)N1CCOCC1	none (no result: Mdm2 ligase inh)
Cc1ccc(CNS(=O)(=O)c2ccc3c(c2)CCN3C(=O)CCCC(=O)O)cc1	none (no result: E-sel TNF inh)
O=C1c2cccc(OCC(=O)N3CCCc4ccccc43)c2CCN1Cc1ccccc1	none
COc1ccc(/C=N/Nc2nc3ccccc3s2)cc1O	TNF necrop inh 59, zVAD death inh 79 (no result: E-sel TNF inh, Mdm2 ligase inh) | zVAD necrop conf 76
O=C1c2cccc3c2[C@H](CCC3)CN1[C@@H]1CN2CCC1CC2	none (no result: TNF necrop inh, E-sel TNF inh, zVAD death inh, Mdm2 ligase inh)
Cc1cccc(OCC(=O)Nc2ccccc2-c2ccccc2)c1	zVAD death inh 75 (no result: E-sel TNF inh) | zVAD necrop conf inactive
O=C(CCl)Nc1cc(SCC(O)CO)cc([N+](=O)[O-])c1 (configuration not stated)	zVAD death inh 81 (no result: E-sel TNF inh) | zVAD necrop conf 77
FC(F)(F)c1cnc2c(-c3ccccc3)n[nH]c2c1	E-sel TNF inh 68, zVAD death inh 77 | zVAD necrop conf inactive
O=C(COc1ccccc1)Nc1ccc2c(c1)Cc1cc(NC(=O)COc3ccccc3)ccc1-2	none
O=C(CSc1ccc(Cl)cc1)NNC(=O)c1cccnc1	none
CCOc1ccccc1N1CCN(Cc2cnc(-c3ccccc3)[nH]2)CC1	none (no result: E-sel TNF inh)
CC(O)c1nc2ccccc2n1CCCCOc1ccccc1 (configuration not stated)	none (no result: E-sel TNF inh)
COc1cc(/C=N/NC(=O)c2sc(N)c(C#N)c2C)ccc1O	none
Cc1cc(C)cc(NC(=S)NC2CC3CCCC(C2)N3C2CCCC2)c1 (configuration not stated)	none (no result: E-sel TNF inh)
Cc1cc(C(=O)Cn2nc(C(=O)O)c3ccccc3c2=O)c(C)n1CCc1ccc(Cl)cc1	zVAD death inh 78 (no result: E-sel TNF inh) | zVAD necrop conf inactive
CCCCCCCCOC(=O)CCc1c(C)[nH]c(=S)[nH]c1=O	none
O=C(NC1CCCCC1)c1ccc(S(=O)(=O)c2ccccc2)cc1	none (no result: E-sel TNF inh)
Cc1ccc(NC(=S)N(CCN(C)C)Cc2cc3cc(C)ccc3[nH]c2=O)cc1	none (no result: E-sel TNF inh)
Cc1noc(C)c1COc1cccc(C(=O)Nc2ccc(C#N)cc2)c1	none
COc1ccc(/C=C2\SC(=N)N(c3nccs3)C2=O)cc1OC	none (no result: E-sel TNF inh)
CC(=O)Nc1cccc(/C(C)=N/Nc2nc3ccccc3s2)c1	zVAD death inh 78 (no result: E-sel TNF inh) | zVAD necrop conf inactive
COc1cc(C(=S)N2CCOCC2)ccc1OC(=O)/C=C/c1ccco1	none (no result: E-sel TNF inh)
COCC(=O)n1nc(-c2ccccc2)nc1NCc1cccs1	zVAD death inh 82 (no result: E-sel TNF inh) | zVAD necrop conf inactive
O=C(O)CN1C(=O)C2C3C=CC(C3)C2C1=O (configuration not stated)	none
Oc1ccc(C[C@@H]2CNC(=S)N2CCCCC2CCCCC2)cc1	none (no result: E-sel TNF inh, Mdm2 ligase inh)
CN(C)S(=O)(=O)c1cccc(NC(=O)CCc2c[nH]c3ccccc23)c1	none
C/C(=N\Nc1nc2ccccc2s1)c1cccs1	none
COc1ccccc1C(=O)n1nc(-c2cccnc2)nc1NCc1ccccc1	zVAD death inh 77 (no result: E-sel TNF inh) | zVAD necrop conf inactive
Cc1ccccc1C(=O)NC(=S)Nc1ccc2[nH]c(=O)[nH]c2c1	zVAD death inh 76 | zVAD necrop conf inactive
O=C(CCC(=O)N1CCN(C(=O)c2ccco2)CC1)c1ccc(F)cc1	zVAD death inh 76 (no result: E-sel TNF inh) | zVAD necrop conf inactive
CC1=CC(=Nc2c(C)n(C)n(-c3ccccc3)c2=O)C=CC1=O	zVAD death inh 77 (no result: E-sel TNF inh) | zVAD necrop conf 50
COCCCNC(=O)c1c(N)n(-c2cccc(S(N)(=O)=O)c2)c2nc3ccccc3nc12	none
CC(=O)c1ccc(NC(=O)c2noc3c2CCCCC3)cc1	none (no result: HSV augment)
COC(=O)CC1C(=O)NCCN1C(=S)NC(=O)c1sc2ccccc2c1Cl (configuration not stated)	none (no result: E-sel TNF inh)
CSCCC(NC(=O)/C(=C/c1ccc(F)cc1)NC(C)=O)C(=O)O (configuration not stated)	none (no result: E-sel TNF inh)
O=C(COC(=O)c1ccc(-c2nnc(-c3ccccc3)o2)cc1)c1ccccc1	zVAD death inh 78 | zVAD necrop conf inactive
CCc1ccccc1N(C(C)=O)c1nc(CN=C=S)cs1	none (no result: E-sel TNF inh)
Cc1ccnc(NC(=O)Nc2ccc3c(c2)OCO3)c1	zVAD death inh 85 | zVAD necrop conf inactive
CC(NC(=O)CNC(=S)N(Cc1cccs1)C1CCCC1)c1ccccc1 (configuration not stated)	none (no result: E-sel TNF inh)
CC(=O)Nc1ccc(/C=N/Nc2nc3ccccc3s2)cc1	TNF necrop inh 63, zVAD death inh 82 (no result: E-sel TNF inh) | zVAD necrop conf 83
CCCC(=O)n1nc(-c2cccnc2)nc1NCc1ccc(OC)cc1	zVAD death inh 80 (no result: E-sel TNF inh) | zVAD necrop conf inactive
COc1ccc(-c2cc(C(=O)c3c(N)n(C)c(=O)n(C)c3=O)c3ccccc3n2)cc1OC	none (no result: E-sel TNF inh)
Nc1c(C(=O)NCC2CCCO2)c2nc3ccccc3nc2n1-c1ccccc1 (configuration not stated)	zVAD death inh 86 (no result: E-sel TNF inh) | zVAD necrop conf inactive
CCCNC(=O)c1c(N)n(-c2cccc(OC)c2)c2nc3ccccc3nc12	zVAD death inh 77 | zVAD necrop conf inactive
CCOc1cc(/C=C(\C#N)c2[nH]nc(N)c2C#N)ccc1O	zVAD death inh 81 | zVAD necrop conf inactive
CCNC(=O)NC(=O)C(C)OC(=O)c1ccc(-n2nc(SC)sc2=S)cc1 (configuration not stated)	zVAD death inh 82 | zVAD necrop conf inactive
O=C(Nc1ccc(N2CCN(C(=O)c3ccco3)CC2)cc1)C(c1ccccc1)c1ccccc1	zVAD death inh 76 | zVAD necrop conf inactive
COc1cccc(-n2nnnc2SCC(=O)Nc2ccc(C(C)=O)cc2)c1	none
Cc1ccc(NC(=O)c2cccc(OCc3c(C)noc3C)c2)cc1	zVAD death inh 79 | zVAD necrop conf inactive
CN(C)Cc1nnnn1-c1cccc(-n2nnnc2CN(C)C)c1	none (no result: E-sel TNF inh)
CCC(=O)Nc1cc(SCCO)cc([N+](=O)[O-])c1	none
COc1ccc(/C=N/Nc2nc3ccccc3o2)cc1O	zVAD death inh 86 | zVAD necrop conf inactive
O=C(OCc1nnc(-c2ccccc2)o1)c1ccccc1	none (no result: E-sel TNF inh)
Cc1ccc(NC(=O)Nc2cccnc2)cc1NC(=O)Nc1cccnc1	zVAD death inh 77 (no result: E-sel TNF inh) | zVAD necrop conf inactive
O=C(COc1ccccc1)Nc1ccc2[nH]c(=O)[nH]c2c1	zVAD death inh 76 (no result: E-sel TNF inh) | zVAD necrop conf inactive
C=C1c2cc3c(cc2NC(=S)N1Cc1ccccc1)OCO3	none (no result: E-sel TNF inh)
CC1CCCC(NC(=O)C2CCN(S(=O)(=O)N3CCCCCC3)CC2)C1C (configuration not stated)	none (no result: zVAD death inh)

Bioassay records (PubChem)
